Calls of active or inactive are those of the source. The rule behind the calls is not given here.
Tests used:
[1] = molecular target: T1, Lysine-specific demethylase 5A (Homo sapiens, UniProt P29375); assay: Irreversible inhibition of KDM5A ARID/PhD1 domain deletion mutant (1 to 739 residues) (unknown origin) at 100 uM using alpha-KG measured after 4 times of buffer exchange by succinate-glo demethylase assay
How it was run: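 Enzyme–inhibitor complex preformed ([E] = 5 μM, initial [I] = 100 μM), then four buffer exchanges before Succinate-Glo activity measurement.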

[2] = molecular target: T1, Lysine-specific demethylase 5A; assay: Irreversible inhibition of KDM5A ARID/PhD1 domain deletion mutant (1 to 739 residues) (unknown origin) using alpha-KG measured immediately by succinate-glo demethylase assay
How it was run: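 Compound and KDM5A(1−739)ΔAP either without preincubation or preincubated 20 min before αKG addition; activity read by Succinate-Glo.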

[3] = molecular target: T1, Lysine-specific demethylase 5A; assay: Irreversible inhibition of KDM5A ARID/PhD1 domain deletion mutant (1 to 739 residues) (unknown origin) using 1000 uM alpha-KG by succinate-glo demethylase assay
How it was run: (§1)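 KDM5A(1−739)ΔAP (0.8 μM) preincubated 20 min with 2-fold serial dilutions of compound. Reaction started with αKG (10, 100 or 1000 μM) and H3(1−24)K4me3 (60 μM), 10 μM (NH4)2Fe(SO4)2, 100 μM ascorbate, 50 mM HEPES pH 8.0, 5% DMSO. Run 10 min at ambient temperature, n = 3; succinate read by Succinate-Glo luminescence.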

[4] = molecular target: T1, Lysine-specific demethylase 5A; assay: Irreversible inhibition of KDM5A ARID/PhD1 domain deletion mutant (1 to 739 residues) (unknown origin) using 100 uM alpha-KG by succinate-glo demethylase assay; how it was run: as §1
[5] = molecular target: T1, Lysine-specific demethylase 5A; assay: Irreversible inhibition of KDM5A ARID/PhD1 domain deletion mutant (1 to 739 residues) (unknown origin) using alpha-KG by succinate-glo demethylase assay; how it was run: as §1
[6] = molecular target: T1, Lysine-specific demethylase 5A; assay: Binding affinity to KDM5A ARID/PhD1 domain deletion mutant (1 to 588 residues) (unknown origin) assessed as covalent modification of enzyme at 0.5 mM after 30 mins by ESI-tandem-MS analysis
[7] = Effective permeability of the compound at pH 7.4 by PAMPA; type: ADME; conditions: read-out: Peff
How it was run: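 PAMPA with a lipid/dodecane artificial membrane and pH 7.4 buffer in donor and acceptor wells. Compounds diluted from 10 mM DMSO stock to 0.05 mM final, 0.5% DMSO. Donor stirred during a 30 min permeation at room temperature. Donor and acceptor concentrations read by UV. Permeability given in 10−6 cm s−1: >100 high, 10–100 moderate, <10 low.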

[8] = Metabolic stability in human BT474 cell culture media assessed as parent compound remaining at 10 uM after 24 hrs by LC-MS/MS analysis; type: physicochemical; conditions: read-out: Stability
Homo sapiens = species on record: Homo sapiens; assay: Selectivity ratio of IC50 for recombinant KDM4A (1 to 350 residues) (unknown origin) to IC50 for recombinant KDM5B ARID/PhD1 domain deletion (1 to 755 residues) (unknown origin)
How it was run: (§2)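 AlphaLISA using antibody to H3K4 (KDM5B) or H3K9 (KDM4A) methylation to detect demethylation of enzyme-specific histone peptides. Both enzymes are recombinant catalytic domains from E. coli, tested at the same enzyme concentration.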

[9] = molecular target: T2, Lysine-specific demethylase 4A (Homo sapiens, UniProt O75164); assay: Irreversible inhibition of recombinant KDM4A (1 to 350 residues) (unknown origin) expressed in Escherichia coli using H3 (1 to 21 residues) K9me3 as substrate preincubated for 10 mins followed by substrate/alphaKG/(NH4)2Fe(SO4)2 addition measured after 1 hr by alphaLISA assay; how it was run: as §2
T2 sequence (O75164 whole entry): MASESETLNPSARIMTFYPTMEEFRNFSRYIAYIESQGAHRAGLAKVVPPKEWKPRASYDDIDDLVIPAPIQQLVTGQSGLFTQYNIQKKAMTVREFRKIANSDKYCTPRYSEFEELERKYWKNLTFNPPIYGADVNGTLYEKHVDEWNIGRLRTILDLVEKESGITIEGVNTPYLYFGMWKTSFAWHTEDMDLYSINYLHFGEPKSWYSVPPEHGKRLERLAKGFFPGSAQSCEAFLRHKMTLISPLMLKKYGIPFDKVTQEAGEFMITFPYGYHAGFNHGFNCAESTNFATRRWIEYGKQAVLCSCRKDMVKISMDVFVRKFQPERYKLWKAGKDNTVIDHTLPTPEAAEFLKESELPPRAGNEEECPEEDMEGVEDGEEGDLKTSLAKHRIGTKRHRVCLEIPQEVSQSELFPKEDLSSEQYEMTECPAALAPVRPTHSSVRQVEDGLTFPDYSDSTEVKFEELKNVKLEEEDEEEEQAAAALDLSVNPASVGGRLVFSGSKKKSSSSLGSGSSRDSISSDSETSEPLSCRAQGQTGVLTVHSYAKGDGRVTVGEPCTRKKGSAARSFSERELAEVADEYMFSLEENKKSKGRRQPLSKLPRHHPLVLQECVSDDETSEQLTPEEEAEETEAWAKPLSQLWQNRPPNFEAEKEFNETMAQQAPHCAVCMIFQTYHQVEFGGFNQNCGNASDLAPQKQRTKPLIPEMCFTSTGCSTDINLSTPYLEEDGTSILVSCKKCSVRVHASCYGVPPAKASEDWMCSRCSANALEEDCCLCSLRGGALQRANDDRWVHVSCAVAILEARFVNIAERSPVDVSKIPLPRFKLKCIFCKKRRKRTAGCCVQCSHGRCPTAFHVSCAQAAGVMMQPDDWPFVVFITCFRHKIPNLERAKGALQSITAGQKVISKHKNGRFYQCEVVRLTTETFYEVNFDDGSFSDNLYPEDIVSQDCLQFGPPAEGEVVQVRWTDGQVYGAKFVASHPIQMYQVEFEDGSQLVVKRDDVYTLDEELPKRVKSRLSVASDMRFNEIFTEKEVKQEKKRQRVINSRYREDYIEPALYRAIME

[10] = molecular target: T1, Lysine-specific demethylase 5A; assay: Irreversible inhibition of KDM5A ARID/PhD1 domain deletion mutant (1 to 739 residues) (unknown origin) using 10 uM alpha-KG by succinate-glo demethylase assay; how it was run: as §1
[11] = Drug level in human BT474 cell culture media treated with isopropyl 2-((3-Aminophenyl)(2-(piperidin-1-yl)-ethoxy)methyl)thieno[3,2-b]pyridine-7-carboxylate at 10 uM after 24 hrs by LC-MS/MS analysis; type: physicochemical
MCF7 [12] = assay: Inhibition of KDM5 human MCF7 cells assessed as up-regulation of STING protein expression at 1 to 5 uM after 48 hrs by Western blot analysis relative to control; type: cell-based
How it was run: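 MCF7 cells treated with compound or 0.1% DMSO for 30 or 48 h; total cell lysates analysed by Western blot with specific antibodies.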

[13] = Drug uptake in human BT474 cells at 2.5 uM after 24 hrs by LC-MS/MS analysis; type: ADME, cell-based; conditions: bt-474, 24 h
How it was run: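 Compound incubated with BT474 cells for 24 h; cells lysed and compound level in the extract determined.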

MDA-MB-231 = assay: Cytotoxicity against human MDA-MB-231 cells assessed as cell killing at 5 to 10 uM after 24 hrs by bright-field microscopy; type: functional, cell-based
[14] = molecular target: T1, Lysine-specific demethylase 5A; assay: Inhibition of KDM5A in human BT474 cells assessed as effect on H3K4me3 methylation levels up to 5 uM after 48 hrs by immunocytochemistry
MCF7 [15] = assay: Cytotoxicity against human MCF7 cells assessed as cell killing at 5 to 10 uM after 24 hrs by bright-field microscopy; type: functional, cell-based
MCF7 [16] = assay: Inhibition of KDM5 human MCF7 cells assessed as up-regulation of STING mRNA expression at 1 to 5 uM after 48 hrs by RT-qPCR assay relative to control; type: cell-based
How it was run: (§3)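 MCF7 cells treated with compound or DMSO for 48 h; target mRNA quantified by real-time RT-PCR; biological triplicates.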

BT-474 [17] = assay: Cytotoxicity against human BT474 cells assessed as reduction in cell viability at >5 uM after 24 hrs by celltiter glo assay; type: functional, cell-based
How it was run: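 BT474 cells treated with compound; viability read by CellTiter-Glo luminescence 24 h after treatment.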

MCF7 [18] = assay: Inhibition of KDM5 human MCF7 cells assessed as up-regulation of MT1H mRNA expression at 1 to 5 uM after 48 hrs by RT-qPCR assay relative to control; type: cell-based; how it was run: as §3
HEK-293T = assay: Cytotoxicity against HEK293T cells assessed as cell killing at 5 to 10 uM after 24 hrs by bright-field microscopy; type: cell-based; conditions: human
BT-474 [19] = assay: Growth inhibition of human BT474 cells at 0.11 to 3.5 uM after 12 days by IncuCyte live cell imaging method; type: functional, cell-based
How it was run: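 BT474 cells grown with compound; percent confluence tracked by IncuCyte live-cell imaging every 4 h over 300 h.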

MCF7 [20] = assay: Inhibition of KDM5 human MCF7 cells assessed as up-regulation of MT1F mRNA expression at 1 to 5 uM after 48 hrs by RT-qPCR assay relative to control; type: cell-based; how it was run: as §3
[21] = molecular target: T1, Lysine-specific demethylase 5A; assay: Irreversible inhibition of KDM5A ARID/PhD1 domain deletion mutant (1 to 739 residues) (unknown origin)
How it was run: (§4)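 KDM5A (0.8 μM) preincubated with five inhibitor concentrations (0.01–5 μM). At each time point, mixture added to H3 peptide (60 μM) and αKG (100 μM) and stopped after 7 min. Log % remaining activity plotted against preincubation time; negative slopes fitted by nonlinear regression against [I] to give kinact and KI.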

[22] = molecular target: T1, Lysine-specific demethylase 5A; assay: Irreversible inhibition of 1.6 uM KDM5A ARID/PhD1 domain deletion mutant (1 to 739 residues) (unknown origin) using 100 uM alpha-KG by succinate-glo demethylase assay
How it was run: (§5)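 Succinate-Glo run with KDM5A(1−739)ΔAP at varied enzyme concentration and 100 μM αKG. H3(1−24)K4me3 60 μM, Fe(II) 10 μM, ascorbate 100 μM, HEPES pH 8.0, 5% DMSO.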

[23] = molecular target: T1, Lysine-specific demethylase 5A; assay: Irreversible inhibition of KDM5A ARID/PhD1 domain deletion mutant (1 to 739 residues) (unknown origin) assessed as Kinact to Ki ratio; how it was run: as §4
[24] = molecular target: T1, Lysine-specific demethylase 5A; assay: Irreversible inhibition of 0.8 uM KDM5A ARID/PhD1 domain deletion mutant (1 to 739 residues) (unknown origin) using 100 uM alpha-KG by succinate-glo demethylase assay; how it was run: as §5
[25] = molecular target: T1, Lysine-specific demethylase 5A; assay: Irreversible inhibition of 0.4 uM KDM5A ARID/PhD1 domain deletion mutant (1 to 739 residues) (unknown origin) using 100 uM alpha-KG by succinate-glo demethylase assay; how it was run: as §5
[26] = molecular target: T1, Lysine-specific demethylase 5A; assay: Irreversible inhibition of KDM5A ARID/PhD1 domain deletion mutant (1 to 739 residues) (unknown origin) using alpha-KG as substrate by succinate-glo demethylase assay; conditions: TDE = time-dependent effect; how it was run: as §1

T1 sequence (P29375 whole entry, the tested form may be a part): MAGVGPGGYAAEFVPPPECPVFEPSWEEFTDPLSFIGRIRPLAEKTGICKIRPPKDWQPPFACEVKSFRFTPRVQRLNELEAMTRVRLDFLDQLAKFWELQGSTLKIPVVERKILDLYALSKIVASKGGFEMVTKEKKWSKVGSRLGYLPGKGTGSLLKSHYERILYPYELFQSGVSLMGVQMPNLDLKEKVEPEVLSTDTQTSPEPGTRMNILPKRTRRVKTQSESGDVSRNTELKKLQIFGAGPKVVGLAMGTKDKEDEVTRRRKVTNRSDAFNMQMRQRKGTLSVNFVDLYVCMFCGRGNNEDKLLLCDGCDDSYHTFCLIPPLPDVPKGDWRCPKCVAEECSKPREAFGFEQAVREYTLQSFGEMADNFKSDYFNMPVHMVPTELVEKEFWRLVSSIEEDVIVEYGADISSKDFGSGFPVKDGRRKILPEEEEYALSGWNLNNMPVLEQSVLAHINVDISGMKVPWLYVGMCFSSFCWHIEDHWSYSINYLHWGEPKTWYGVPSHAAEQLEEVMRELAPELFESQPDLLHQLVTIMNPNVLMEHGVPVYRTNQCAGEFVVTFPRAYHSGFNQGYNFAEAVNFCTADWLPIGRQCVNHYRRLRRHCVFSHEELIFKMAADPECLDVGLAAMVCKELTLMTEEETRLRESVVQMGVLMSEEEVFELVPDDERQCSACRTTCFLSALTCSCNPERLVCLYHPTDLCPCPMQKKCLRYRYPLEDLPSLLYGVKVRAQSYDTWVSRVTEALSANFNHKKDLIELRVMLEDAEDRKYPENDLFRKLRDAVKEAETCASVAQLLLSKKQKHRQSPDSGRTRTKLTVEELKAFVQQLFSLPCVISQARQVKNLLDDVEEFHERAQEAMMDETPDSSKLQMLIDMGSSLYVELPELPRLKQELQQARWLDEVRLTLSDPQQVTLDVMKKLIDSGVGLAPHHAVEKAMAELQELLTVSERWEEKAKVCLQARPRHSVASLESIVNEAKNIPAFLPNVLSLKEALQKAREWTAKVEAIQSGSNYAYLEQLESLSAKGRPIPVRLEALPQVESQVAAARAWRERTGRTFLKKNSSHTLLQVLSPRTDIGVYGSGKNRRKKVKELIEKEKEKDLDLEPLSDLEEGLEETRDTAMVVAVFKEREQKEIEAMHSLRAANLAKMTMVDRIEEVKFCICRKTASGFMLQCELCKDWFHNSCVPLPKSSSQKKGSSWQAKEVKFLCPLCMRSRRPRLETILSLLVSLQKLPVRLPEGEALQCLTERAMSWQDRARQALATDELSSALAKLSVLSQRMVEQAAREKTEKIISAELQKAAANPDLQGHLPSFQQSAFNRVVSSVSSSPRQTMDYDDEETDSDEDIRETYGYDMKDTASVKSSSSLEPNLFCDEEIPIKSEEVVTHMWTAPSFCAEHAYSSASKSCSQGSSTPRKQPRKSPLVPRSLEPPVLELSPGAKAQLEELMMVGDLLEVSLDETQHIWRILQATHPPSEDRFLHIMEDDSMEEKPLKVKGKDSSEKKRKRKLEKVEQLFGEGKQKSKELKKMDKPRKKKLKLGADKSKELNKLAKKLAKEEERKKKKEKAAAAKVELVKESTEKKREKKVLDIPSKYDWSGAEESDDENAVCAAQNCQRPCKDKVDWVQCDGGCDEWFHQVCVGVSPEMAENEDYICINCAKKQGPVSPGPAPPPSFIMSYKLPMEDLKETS

Row | SMILES | inhibition [1] | IC50 [2] [nM] | IC50 [3] [nM] | IC50 [4] [nM] | IC50 [5] [nM] | Activity [6] | Papp [7] [×10⁻⁶ cm/s] | remaining at 24 h, 10 µM [8] [%] | Ratio IC50 (Homo sapiens) | IC50 [9] [nM] | IC50 [10] [nM] | other results
1 | Nc1cccc(C(OCCN2CCCCC2)c2cc3nccc(C(=O)O)c3s2)c1 (stereo not drawn) | inactive | 5500 | > 100000 | 5400 | 4900 | inactive | 52.7 | 93 | 8.6 | 4200 | 700 | Drug metabolism [11]: Metabolite_Detected
2 | CC(C)OC(=O)c1ccnc2cc(C(OCCN3CCCCC3)c3cccc(NC(=O)/C=C/CN(C)C)c3)sc12 (stereo not drawn) |  |  |  |  |  |  | 71.4 | 80 |  |  |  | fold change (FC) (MCF7 [12]): < 2; Drug uptake [13]: Active; Activity (MDA-MB-231): Active; inhibition [14]: inactive; Activity (MCF7 [15]): Active; fold change (FC) (MCF7 [16]): < 2; Activity (BT-474 [17]): Active; fold change (FC) (MCF7 [18]): < 2; Activity (HEK-293T): Toxic; growth inhibition (GI) (BT-474 [19]): inactive; fold change (FC) (MCF7 [20]): < 2
3 | CN(C)C/C=C/C(=O)Nc1cccc(C(OCCN2CCCCC2)c2cc3nccc(C(=O)O)c3s2)c1 (stereo not drawn) | Active | 110 | 180 | 110 | 1240 | Active | < 1 | 60 | 24 | 5300 | 100 | Ki [21]: 410 nM; Kinact [21]: 0.198 min⁻¹; IC50 [22]: 360 nM; Ratio [23]: 8 ×10³ /M/s; IC50 [24]: 180 nM; IC50 [25]: 60 nM; inhibition [26]: Tde

— ChEMBL document CHEMBL4266040, “Structure-Based Engineering of Irreversible Inhibitors against Histone Lysine Demethylase KDM5A” (J Med Chem, 2018)
